Results as given in ChEMBL document CHEMBL4396917, “Synthesis and biological evaluation of novel benzylidene-succinimide derivatives as noncytotoxic antiangiogenic inhibitors with anticolorectal cancer activity in vivo” (Eur J Med Chem, 2019).
Activity calls are given as the source filed them. The rule behind the calls is not given here.

Tests used:
[1] = tested on: HUVEC; experiment: Antiangiogenic activity against HUVEC assessed as inhibition of cell proliferation measured […] by MTT assay; format: functional, cell-based; conditions: Homo sapiens
[2] = tested on: HUVEC; experiment: Effect on total AKT expression in VEGF-induced HUVEC at 1 to 20 uM pre-incubated for 2 hrs followed by VEGF stimulation and measured after 15 mins by Western blot analysis; format: ADME, cell-based; conditions: human, 0.25 h
Summary of the method: (§1)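 HUVECs serum-starved overnight, pretreated with compound (methods: 1, 2.5, 5, 10 μM for 2 h; legend: 1, 5, 10, 20 μM for 1.5 h), then VEGF 50 ng/mL (methods: VEGF165, 15 min; legend: 30 min); lysates equalized by Bradford, ~20 μg protein resolved on gradient SDS-PAGE, immunoblotted, ECL detection.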

[3] = target: Vascular endothelial growth factor receptor 2 (Homo sapiens) (UniProt P35968); experiment: Inhibition of VEGFR2 in VEGF-stimulated HUVEC assessed as suppression of VEGFR2 phosphorylation at Tyr1175 residue pre-incubated for 2 hrs followed by VEGF stimulation for 15 mins by Western blot analysis; format: cell-based
Vascular endothelial growth factor receptor 2 (Homo sapiens), sequence (P35968 whole entry): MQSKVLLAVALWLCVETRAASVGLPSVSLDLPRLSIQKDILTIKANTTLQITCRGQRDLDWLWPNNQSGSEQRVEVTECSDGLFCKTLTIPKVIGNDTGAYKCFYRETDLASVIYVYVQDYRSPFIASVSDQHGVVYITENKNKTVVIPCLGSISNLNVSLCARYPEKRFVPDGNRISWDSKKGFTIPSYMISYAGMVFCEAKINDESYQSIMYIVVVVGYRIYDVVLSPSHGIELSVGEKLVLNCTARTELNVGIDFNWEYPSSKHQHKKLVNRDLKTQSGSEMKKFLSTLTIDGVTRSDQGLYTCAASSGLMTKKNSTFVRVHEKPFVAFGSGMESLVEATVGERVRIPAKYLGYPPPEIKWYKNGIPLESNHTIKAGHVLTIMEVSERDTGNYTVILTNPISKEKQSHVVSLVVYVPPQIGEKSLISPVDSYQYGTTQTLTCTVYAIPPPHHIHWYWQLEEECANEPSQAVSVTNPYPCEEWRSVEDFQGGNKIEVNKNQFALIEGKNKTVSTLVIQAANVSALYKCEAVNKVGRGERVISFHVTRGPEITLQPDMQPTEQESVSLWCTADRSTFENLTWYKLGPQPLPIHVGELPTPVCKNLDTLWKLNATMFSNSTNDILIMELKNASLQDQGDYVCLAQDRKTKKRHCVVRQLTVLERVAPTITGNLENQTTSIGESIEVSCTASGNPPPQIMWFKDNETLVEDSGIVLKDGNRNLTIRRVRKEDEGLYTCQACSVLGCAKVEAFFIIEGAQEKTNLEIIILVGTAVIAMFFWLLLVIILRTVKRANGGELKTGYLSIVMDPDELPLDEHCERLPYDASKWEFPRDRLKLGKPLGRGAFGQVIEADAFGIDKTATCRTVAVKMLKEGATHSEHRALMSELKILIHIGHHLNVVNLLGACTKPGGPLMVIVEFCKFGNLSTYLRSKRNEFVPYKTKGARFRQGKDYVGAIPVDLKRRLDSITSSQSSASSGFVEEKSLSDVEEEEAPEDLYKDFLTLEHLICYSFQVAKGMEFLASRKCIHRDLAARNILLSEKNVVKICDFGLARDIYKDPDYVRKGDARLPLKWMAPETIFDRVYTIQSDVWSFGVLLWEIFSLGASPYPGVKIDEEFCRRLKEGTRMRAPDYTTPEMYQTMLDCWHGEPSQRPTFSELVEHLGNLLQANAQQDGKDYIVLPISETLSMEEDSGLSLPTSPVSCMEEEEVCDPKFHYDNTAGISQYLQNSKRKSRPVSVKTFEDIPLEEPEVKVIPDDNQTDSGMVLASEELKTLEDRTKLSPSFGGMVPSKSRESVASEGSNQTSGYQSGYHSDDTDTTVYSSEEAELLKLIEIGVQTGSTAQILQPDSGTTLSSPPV
Summary of the method: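 HUVECs serum-starved overnight, pretreated 2 h with 1, 2.5, 5 or 10 μM compound, then stimulated 15 min with 50 ng/mL VEGF165. Lysed in Tris/EDTA/Triton/deoxycholate/SDS buffer with phosphatase and protease inhibitors. Protein equalized by Bradford, about 20 μg resolved on gradient SDS-PAGE. Blots probed for phospho and total VEGFR2 (Tyr1175), ERK1/2 (Thr202/Tyr204) and AKT (Ser473) against actin, with HRP/ECL detection.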

[4] = tested on: HCT-116; experiment: Cytotoxicity against human HCT116 cells assessed as reduction in cell growth after 72 hrs by MTT assay; format: cell-based; conditions: HCT-116, 72 h
[5] = tested on: HT-29; experiment: Inhibition of Akt/mTOR signalling in human HT-29 cells assessed as reduction in AKT phosphorylation at Ser473 residue incubated for 24 hrs by immunoblot analysis; format: cell-based
Summary of the method: (§2)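 HT29 cells were exposed to the indicated concentrations for 24 h. Cell lysates were then immunoblotted for the phosphorylated proteins.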

[6] = tested on: HT-29; experiment: Induction of apoptosis in human HT-29 cells assessed as necrotic cells at 10 uM after 24 hrs by Annexin V-FITC/propidium iodide staining based flow cytometric analysis (reference value: 3.9%); format: cell-based; conditions: ht-29, 24 h
[7] = target: Mitogen-activated protein kinase 1 (Homo sapiens) (UniProt P28482); experiment: Inhibition of ERK2 (unknown origin) at 10 uM using myelin basic protein as substrate in presence of [gamma-33P]-ATP by scintillation counting analysis relative to control
Mitogen-activated protein kinase 1 (Homo sapiens), sequence (P28482 whole entry): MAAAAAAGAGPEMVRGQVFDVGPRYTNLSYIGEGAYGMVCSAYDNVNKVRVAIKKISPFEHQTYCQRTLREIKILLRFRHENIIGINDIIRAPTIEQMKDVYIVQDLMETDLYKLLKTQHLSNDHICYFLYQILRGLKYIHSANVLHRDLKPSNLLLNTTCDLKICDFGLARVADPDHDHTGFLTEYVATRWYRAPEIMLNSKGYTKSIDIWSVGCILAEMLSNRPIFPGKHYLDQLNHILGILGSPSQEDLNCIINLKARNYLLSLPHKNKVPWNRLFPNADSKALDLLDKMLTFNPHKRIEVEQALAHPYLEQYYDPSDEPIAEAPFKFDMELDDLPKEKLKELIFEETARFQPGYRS
Summary of the method: (§3)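 Radiometric kinase panel run by a contract lab. Kinase (5–10 mU) in 25 mM Tris pH 7.5, 0.02 mM EGTA, 0.66 mg/mL myelin basic protein, magnesium acetate and [γ-33P]-ATP (about 500 cpm/pmol). Started with Mg-ATP mix, 40 min at room temperature, stopped with 3% phosphoric acid. Spotted on P30 filters, washed in 75 mM phosphoric acid and methanol, scintillation counted. Mean ± SD of three independent experiments.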

[8] = tested on: HT-29; experiment: Antitumor activity against human HT-29 cells xenografted in mouse assessed as reduction in tumour volume at 60 mg/kg, po administered every other day for 3 weeks and measured at 20 days post-treatment relative to control; format: functional; conditions: HT-29, po
[9] = tested on: HT-29; experiment: Inhibition of Akt/mTOR signalling in human HT-29 cells assessed as reduction in STAT3 phosphorylation at Tyr705 residue incubated for 24 hrs by immunoblot analysis; format: cell-based; summary of the method: as §2
[10] = Induction of apoptosis in VEGF-stimulated HUVEC assessed as viable cells at 5 uM after 24 hrs by Annexin V-FITC/propidium iodide staining based flow cytometric analysis (reference value: 69.6%); format: cell-based; conditions: human, read-out: Activity
Summary of the method: (§4)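 HUVECs plated at 5×10^5 per well and treated 24 h with 1, 5, 10 or 20 μM. Detached and adherent cells were pooled, washed in ice-cold PBS and resuspended in fresh medium. 1×10^5 cells were stained with annexin-V-FITC in annexin-V buffer for 20 min in the dark, then PI (50 μg/mL) was added. Read-out by flow cytometry.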

[11] = target: Vascular endothelial growth factor receptor 2 (Homo sapiens) (UniProt P35968); experiment: Inhibition of VEGFR2 in VEGF-stimulated HUVEC assessed as downregulation of FAK phosphorylation at Tyr925 residue at 1 to 10 uM pre-incubated for 2 hrs followed by VEGF stimulation and measured after 15 mins by Western blot analysis; format: cell-based
[12] = tested on: HT-29; experiment: Induction of apoptosis in human HT-29 cells assessed as late apoptotic cells at 5 uM after 48 hrs by Annexin V-FITC/propidium iodide staining based flow cytometric analysis (reference value: 12.3%); format: cell-based; conditions: ht-29, 48 h
[13] = tested on: HUVEC; experiment: Induction of apoptosis in VEGF-stimulated HUVEC assessed as late apoptotic cells at 1 uM after 24 hrs by Annexin V-FITC/propidium iodide staining based flow cytometric analysis (reference value: 11.3%); format: cell-based; conditions: human; summary of the method: as §4
[14] = tested on: HUVEC; experiment: Induction of apoptosis in VEGF-stimulated HUVEC assessed as early apoptotic cells at 20 uM after 24 hrs by Annexin V-FITC/propidium iodide staining based flow cytometric analysis (reference value: 7%); format: cell-based; conditions: human; summary of the method: as §4
[15] = tested on: HUVEC; experiment: Induction of apoptosis in VEGF-stimulated HUVEC assessed as early apoptotic cells at 1 uM after 24 hrs by Annexin V-FITC/propidium iodide staining based flow cytometric analysis (reference value: 7%); format: cell-based; conditions: human; summary of the method: as §4
[16] = tested on: HT-29; experiment: Downregulation of VEGF expression in human HT-29 cells after 24 hrs by immunoblot analysis; format: functional, cell-based
[17] = tested on: HT-29; experiment: Downregulation of HIF1-alpha expression in human HT-29 cells after 24 hrs by immunoblot analysis; format: functional, cell-based
[18] = Induction of apoptosis in human HT-29 cells assessed as viable cells at 5 uM after 48 hrs by Annexin V-FITC/propidium iodide staining based flow cytometric analysis (reference value: 81.1%); format: cell-based; conditions: read-out: Activity
[19] = tested on: HUVEC; experiment: Effect on total ERK expression in VEGF-induced HUVEC at 1 to 20 uM pre-incubated for 2 hrs followed by VEGF stimulation and measured after 15 mins by Western blot analysis; format: ADME, cell-based; conditions: human, 0.25 h; summary of the method: as §1
[20] = tested on: HUVEC; experiment: Antimigratory activity in HUVEC assessed as reduction in VEGF-induced cell migration at 2.5 uM measured after 12 hrs by wound healing assay relative to control; format: functional; conditions: Homo sapiens
Summary of the method: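 Confluent HUVECs starved 12 h in M200 with 2% FBS, scratched with pipette tip; fresh M200 with 25 ng/mL VEGF plus vehicle, 2.5 μM sunitinib or compound (1, 2.5 μM); wound imaged at 0, 6, 12 and 24 h by inverted microscopy.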

[21] = tested on: HT-29; experiment: Induction of apoptosis in human HT-29 cells assessed as late apoptotic cells at 10 uM after 24 hrs by Annexin V-FITC/propidium iodide staining based flow cytometric analysis (reference value: 13.4%); format: cell-based; conditions: ht-29, 24 h
[22] = target: Mitogen-activated protein kinase 3 (Homo sapiens) (UniProt P27361); experiment: Inhibition of ERK1 (unknown origin) at 10 uM using myelin basic protein as substrate in presence of [gamma-33P]-ATP by scintillation counting analysis relative to control; summary of the method: as §3
Mitogen-activated protein kinase 3 (Homo sapiens), sequence (P27361 whole entry): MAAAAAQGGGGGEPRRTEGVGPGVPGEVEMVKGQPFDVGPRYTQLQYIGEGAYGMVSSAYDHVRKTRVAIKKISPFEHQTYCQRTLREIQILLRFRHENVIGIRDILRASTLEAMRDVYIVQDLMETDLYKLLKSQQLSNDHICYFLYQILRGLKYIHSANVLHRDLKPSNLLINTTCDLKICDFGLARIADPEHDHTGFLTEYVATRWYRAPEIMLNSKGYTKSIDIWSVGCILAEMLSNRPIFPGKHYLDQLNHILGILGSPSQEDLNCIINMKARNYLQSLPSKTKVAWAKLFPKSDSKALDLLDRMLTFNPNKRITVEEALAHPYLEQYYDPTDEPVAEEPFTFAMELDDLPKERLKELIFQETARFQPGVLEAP

[23] = tested on: PC-3; experiment: Cytotoxicity against human PC3 cells assessed as reduction in cell growth after 72 hrs by MTT assay; format: cell-based; conditions: PC-3, 72 h

Activity [2]: Not Active | inhibition [3]: Dose-dependent effect | inhibition [7]: 50 to 70% | inhibition [11]: Active | Activity [19]: Not Active | inhibition [22]: 50 to 70%
Structure (SMILES): COc1ccc(NC(=O)c2cccc(/C=C3\CC(=O)N(c4ccc(C)cc4)C3=O)c2)cc1
inhibition [1]: Dose-dependent effect | IC50 ([1]; 0.5 h): 26.6 µM | IC50 [4]: > 100 µM | inhibition [5]: Dose-dependent effect | Activity [6]: 2.3% | inhibition in vivo at 60 mg/kg [8]: 53.5% | inhibition [9]: Dose-dependent effect | viability at 24 h, 5 µM [10]: 75.4% | Activity [12]: 13.1% | Activity [13]: 10.4% | Activity [14]: 9.8% | Activity [15]: 10.7% | inhibition [16]: Dose-dependent effect | inhibition [17]: Dose-dependent effect | viability at 48 h, 5 µM [18]: 76.1% | inhibition at 2.5 µM [20]: 50% | Activity [21]: 19% | IC50 [23]: > 100 µM
